Published values pooled from the literature.
Compare with care: the assays were run in different laboratories.
Target: Cyclin-dependent kinase-like 2 (CDKL2, Homo sapiens, UniProt Q92772)
One construct used (Q92772 1-493): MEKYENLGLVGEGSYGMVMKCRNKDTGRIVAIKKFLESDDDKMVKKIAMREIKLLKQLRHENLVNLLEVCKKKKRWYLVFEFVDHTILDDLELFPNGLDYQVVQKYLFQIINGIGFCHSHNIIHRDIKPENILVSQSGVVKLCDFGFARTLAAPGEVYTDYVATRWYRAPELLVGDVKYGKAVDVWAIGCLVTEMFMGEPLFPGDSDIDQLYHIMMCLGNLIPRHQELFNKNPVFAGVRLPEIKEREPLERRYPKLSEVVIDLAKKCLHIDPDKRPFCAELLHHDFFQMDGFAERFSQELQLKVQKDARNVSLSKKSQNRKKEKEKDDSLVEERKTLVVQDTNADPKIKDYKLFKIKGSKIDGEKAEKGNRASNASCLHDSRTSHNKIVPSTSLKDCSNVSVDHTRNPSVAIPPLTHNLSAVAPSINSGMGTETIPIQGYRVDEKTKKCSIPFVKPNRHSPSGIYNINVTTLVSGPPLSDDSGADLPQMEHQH

For N#Cc1ccc(Nc2ccc3[nH]c(=O)[nH]c3c2)c(Cl)c1, the remaining binding was 100% (binding, competition with immobilised ligand; 1 µM).
With FC(F)(F)Oc1cccc(-c2cnc3ccc(-c4ccncc4)nn23)c1 the remaining binding was 67% (cell-free assay, competition with immobilised ligand; 5 µM).
With F[C@@H]1CCN(c2nccc(-c3cnn4ncccc34)n2)C1 the remaining binding was 100% (binding; 1 µM).
C[C@@H](c1ccc(-n2cnc3c(N)ncnc32)cc1)N1CCc2nn(C)c(Cc3ccccc3)c2C1=O has a remaining binding of 67% (binding, competition with immobilised ligand; 0.1 µM).
With O=C(c1ccc(Nc2nccc(-c3cc4ccccc4s3)n2)cc1)N1CCC(N2CCCC2)CC1 the remaining binding was 8.8% (binding, competition with immobilised ligand; 1 µM).
O=C(Nc1c[nH]nc1C(=O)NC1CCNCC1)c1cc(F)cc(F)c1 gave a remaining binding of 89% (binding, competition with immobilised ligand; 1 µM).
For O=C(c1ccc(Nc2ncc(Cl)c(-c3ccc(Cl)s3)n2)cc1)N1CCC(N2CCCC2)CC1, the remaining binding was 2.3% (binding, competition with immobilised ligand; 1 µM).
N[C@@H]1CCN(c2nccc(-c3cnn4ncccc34)n2)C1 gave a remaining binding of 100% (binding; 1 µM).
Cc1cnc(Nc2ccc(C(=O)N3CCC(N4CCCC4)CC3)cc2)nc1-c1cc2ccccc2s1 has a remaining binding of 12% (binding, competition with immobilised ligand; 1 µM).
Cc1nc(C2CCN(C(=O)c3ccc(OC(F)(F)F)cc3N)CC2)c2ncc(N3CCN(C)CC3)cc2n1 gave a remaining binding of 100% (cell-free assay, competition with immobilised ligand; 1 µM).
C[C@H]1CCN(c2nccc(-c3cnn4ncccc34)n2)C1 gave a remaining binding of 100% (binding; 1 µM).
With CC(=O)N1CCC(c2ccc(C(=O)NC3=NCCN3)cc2C(F)(F)F)CC1 the remaining binding was 100% (cell-free assay, competition with immobilised ligand; 1 µM).
For Cc1cnn2ncc(-c3ccnc(N(C)C)n3)c2c1, the remaining binding was 100% (binding; 1 µM).
O=C1CCc2cc(Nc3cc(OC4CCOCC4)c([N+](=O)[O-])cc3Cl)ccc2N1 has a remaining binding of 92% (cell-free assay, competition with immobilised ligand; 1 µM).
COc1ccnn2ncc(-c3ccnc(N(C)C)n3)c12 gave a remaining binding of 91% (binding; 1 µM).
With CCN1CCN(Cc2ccc(C(=O)Nc3ccc(C)c(Oc4ccc5c(c4)CC(=O)N5)c3)cc2C(F)(F)F)CC1 the remaining binding was 75% (binding, competition with immobilised ligand; 1 µM).
With COc1cnc(Nc2cccc(S(N)(=O)=O)c2)nc1N1CCN(c2ccccc2)C(=O)C1 the remaining binding was 98% (binding, competition with immobilised ligand; 1 µM).
COc1ncc2cc3ccccc3nc2c1C#N gave a remaining binding of 90% (binding, competition with immobilised ligand; 5 µM).
With C[C@H](c1ccnc(Nc2nc3ccc(-c4cc(N(C)C)ncn4)cc3[nH]2)c1)N1CCN(C(=O)CC(F)(F)F)CC1 the remaining binding was 100% (binding, competition with immobilised ligand; 0.1 µM).
With CN(C)c1ncc(F)c(-c2cnn3ncccc23)n1 the remaining binding was 89% (binding; 1 µM).
For Cn1cc(Cl)c2c(Oc3c(F)cc(Nc4cc(Cl)nc(N)n4)cc3F)ccnc21, the remaining binding was 100% (cell-free assay, competition with immobilised ligand; 0.1 µM).
CN(C)c1nccc(-c2cnc3ncccn23)n1 has a remaining binding of 100% (binding; 1 µM).
